Results of several laboratories.
FGFR2: Fibroblast growth factor receptor 2 (FGFR2, Homo sapiens, UniProt P21802)

| Compound | target | effect on | action | method | tested at | quantity | value |
| --- | --- | --- | --- | --- | --- | --- | --- |
| Cc1cnc(NC2CCOCC2)nc1-n1cnc(C(=O)NC(CN)c2cc(F)cc(Cl)c2)c1 (centres unmarked) | FGFR2 | enzyme activity | inhibitor | radiometric | 1 µM | remaining activity | 100% |
| CCN(CC)CCNC(=O)c1c(C)[nH]c(/C=C2\C(=O)Nc3ccc(F)cc32)c1C | FGFR2 | enzyme activity | inhibitor | – | 10 µM | inhibition | 94% |
| Cc1ccc(C(=O)NCc2ccsc2)cc1C#Cc1cn(C(C)C)c2ncnc(N)c12 | FGFR2 | enzyme activity | inhibitor | – | 1 µM | activity vs control | 55% |
| CN(c1ccnc(CNc2nc(Nc3ccc4c(c3)CC(=O)N4)ncc2C(F)(F)F)n1)S(C)(=O)=O | FGFR2 | cell-free assay | – | competition with immobilised ligand | 1 µM | remaining binding | 59% |
| O=C1NC(=O)c2cc(Nc3ccc(F)cc3)c(Nc3ccc(F)cc3)cc21 | FGFR2 | cell-free assay | – | – | 0.5 µM | remaining signal | 102% |
| Cc1ccc(Nc2nccc(N(C)c3ccc4c(C)n(C)nc4c3)n2)cc1S(N)(=O)=O | FGFR2 | enzyme activity | inhibitor | – | 10 µM | inhibition | 99% |
| Cc1ccc(NC(=O)c2ccc(C)c(C(F)(F)F)c2)cc1C#Cc1nn(C2CCC(O)CC2)c2ncnc(N)c12 (centres unmarked) | Fibroblast growth factor receptor 2 (FGFR2, Homo sapiens, UniProt P21802, N549H) | cell-free assay | – | – | 10 µM | remaining signal | -1% |
| COc1cc(-c2cn(C3CCc4c(F)cccc4N(CC(F)(F)F)C3=O)nn2)ccc1-n1cnc(C)c1 (centres unmarked) | FGFR2 | cell-free assay | – | competition with immobilised ligand | 1 µM | remaining binding | 100% |
| CC(C)(O)[C@H]1CC[C@H](Nc2ccc3ncc(-c4cccc(C(F)(F)F)c4)n3n2)CC1 | FGFR2 | enzyme activity | inhibitor | – | 1 µM | remaining activity | 98.3% |
| CNCc1ccccc1-c1csc([C@H](C)Nc2nc(C)nc3cc(OC)c(OC)cc23)c1 | FGFR2 | cell-free assay | – | competition with immobilised ligand | 1 µM | remaining binding | 94% |
| CNc1cccc2cc(C(=O)Nc3ccc(C(=O)O)cc3)c(=O)[nH]c12 | FGFR2 | enzyme activity | inhibitor | – | 10 µM | inhibition | -1% |
| O=C1Nc2ccc(Cl)cc2C1=Cc1cc(Cl)c(O)c(Cl)c1 | FGFR2 | cell-free assay | – | – | 0.5 µM | remaining signal | 92% |
| CCCOc1ccc(OC)c(F)c1C(=O)c1ccc(C(=O)N[C@@H]2CNC[C@H]2NC(=O)c2ccc3[nH]ncc3c2)cc1 | FGFR2 | enzyme activity | inhibitor | – | 10 µM | remaining activity | 70% |
| CCc1ccccc1C(=O)Nc1n[nH]c2c(C)c(F)c(C3C(C#N)=C(C)N(C)C(C)=C3C#N)cc12 | FGFR2 | cell-free assay | – | competition with immobilised ligand | 1 µM | remaining binding | 83% |
| CS(=O)(=O)CCNCc1ccc(-c2ccc3ncnc(Nc4ccc(OCc5cccc(F)c5)c(Cl)c4)c3c2)o1 | FGFR2 | cell-free assay | – | – | 0.5 µM | remaining signal | 96.4% |
| CN(C)CC#Cc1ccc(OCCCc2sc(N3CCc4cccc(C(=O)Nc5nc6ccccc6s5)c4C3)nc2C(=O)O)c(F)c1 | FGFR2 | cell-free assay | – | competition with immobilised ligand | 1 µM | remaining binding | 98% |
| O=C(Nc1cnn(-c2csc(C(=O)NC3COC3)c2)c1)Nc1ccccc1Cl | FGFR2 | enzyme activity | inhibitor | – | 5 µM | remaining activity | 95.6% |
